Laboratory results: ChEMBL document CHEMBL4334486 (J Med Chem, 2019)
pIC50: −log10 of the molar value. Calls of active or inactive are those of the source. The calls are words filed in the database; no cut-off is given here.

Key:
[1] = Toxicity in human CFBEdeltaF cells isolated from CF patient at 20 uM incubated for 24 hrs by LDH assay; type: cell-based
Procedure, shortened: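 CF bronchial epithelial CFBEΔF monolayers are treated with compound at 20 μM (water vehicle control) for 24 h. Cytotoxicity is measured as LDH released into the medium. Triton is the lysis reference.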

[2] = tested on: Pseudomonas aeruginosa; assay: Antibiofilm activity against Pseudomonas aeruginosa PAO1 assessed as inhibition of biofilm formation incubated for 8 hrs at 20 uM by crystal violet based O'Toole method relative to control; type: functional; conditions: PAO1, 8 h
Procedure, shortened: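 O'Toole biofilm assay. PAO1 is grown in M63 minimal medium with 0.4% arginine and 1 mM MgSO4. Compound at 20 μM, or an equal volume of water as vehicle control, is added at inoculation. Incubation is 8 h at 37 °C. Growth is read at 550 nm on removed medium. Biofilm is stained with 0.1% crystal violet and quantified.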

[3] = tested on: Pseudomonas aeruginosa; assay: Antimicrobial activity against siderophore-producing Pseudomonas aeruginosa PAO1 assessed as inhibition of bacterial growth at 0.125 to 128 ug/mL under iron-supplemented succinate minimal medium in the presence of 50 uM of FeCl3; type: functional, organism-based
Procedure, shortened: (§1)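 Succinate minimal medium with FeCl3 at 8 μg/mL (50 μM), inoculated with the strain at 0.5 McFarland. Compound is added from 2-fold DMSO dilutions; DMSO alone is the growth control. Incubation is 24 h. OD600 gives growth, with cell-free baselines. Runs are at least duplicate, mean + SD; Mann−Whitney test, p<0.05.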

[4] = tested on: Pseudomonas aeruginosa; assay: Antibiofilm activity against Pseudomonas aeruginosa PAO1 assessed as inhibition of biofilm formation incubated for 8 hrs at 20 uM by crystal violet based O'Toole method relative to control
[5] = molecular target: Fucose-binding lectin PA-IIL (Pseudomonas aeruginosa (strain ATCC 15692 / DSM 22644 / CIP 104116 / JCM14847 / LMG 12228 / 1C / PRS 101 / PAO1)) (UniProt Q9HYN5); assay: Potency index, ratio of IC50 for Me-alpha-L-fucoside to IC50 for test compound for inhibition of Pseudomonas aeruginosa LecB by fluorescence polarization assay
Fucose-binding lectin PA-IIL (Pseudomonas aeruginosa (strain ATCC 15692 / DSM 22644 / CIP 104116 / JCM14847 / LMG 12228 / 1C / PRS 101 / PAO1)), sequence (Q9HYN5 as listed by the source): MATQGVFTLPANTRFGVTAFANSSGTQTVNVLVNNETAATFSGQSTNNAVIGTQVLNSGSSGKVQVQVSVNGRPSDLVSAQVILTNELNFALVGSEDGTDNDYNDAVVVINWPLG

[6] = tested on: Pseudomonas aeruginosa; assay: Antimicrobial activity against siderophore-deficient Pseudomonas aeruginosa PAD07 in siderophore-deficient PAD07 assessed as inhibition of bacterial growth at 0.0625 to 128 ug/mL incubated for 24 hrs under iron-supplemented succinate minimal medium in the presence of 50 uM of FeCl3; type: functional, organism-based; procedure, shortened: as §1
[7] = molecular target: Fucose-binding lectin PA-IIL (Pseudomonas aeruginosa (strain ATCC 15692 / DSM 22644 / CIP 104116 / JCM14847 / LMG 12228 / 1C / PRS 101 / PAO1), UniProt Q9HYN5); assay: Inhibition of Pseudomonas aeruginosa LecB by fluorescence polarization assay
Fucose-binding lectin PA-IIL, sequence (Q9HYN5 whole entry): as the sequence (Q9HYN5 as listed by the source) above

[8] = tested on: Pseudomonas aeruginosa; assay: Induction of fluorescent pyoverdine-1 siderophore production in siderophore-producing Pseudomonas aeruginosa PAO1 at 0.125 to 128 ug/mL incubated for 24 hrs under iron-supplemented succinate minimal medium in the presence of 50 uM of FeCl3; type: functional, organism-based
Procedure, shortened: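 PAO1 in succinate minimal medium with 8 μg/mL (50 μM) FeCl3, compound from DMSO dilutions. Plates are incubated 24 h at 35 °C. Iron-free pyoverdine is read by absorbance at 405 nm and by fluorescence (excitation 400 nm, emission 447 nm), with cell-free baselines. Runs are in duplicate at least twice, mean + SD.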

[9] = tested on: Pseudomonas aeruginosa; assay: Antimicrobial activity against Pseudomonas aeruginosa PAO1 assessed as inhibition of bacterial growth under Mueller-Hinton conditions without iron supplementation; type: functional
Procedure, shortened: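 Ciprofloxacin and deferoxamine serve as controls. MIC is taken as the highest dilution with visually clear wells.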

[10] = tested on: Pseudomonas aeruginosa; assay: Antibiofilm activity against Pseudomonas aeruginosa PAO1 assessed as inhibition of biofilm formation incubated for 24 to 25 hrs at 50 uM by WST8 dye based Diggle-protocol method relative to control; type: functional
Procedure, shortened: (§2)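 Modified Diggle microtiter method. Medium is 0.25% (w/v) nutrient broth no. 2 containing compound. PAO1 is grown overnight in LB, washed, and inoculated normalized to OD600 of 1. Plates are incubated humid for 24−25 h at 37 °C and washed twice with water. Wells are then stained for 3 h at 37 °C with 0.5 mM WST-8 plus 20 μM phenazine ethosulfate. Supernatant absorbance is read at 450 nm to give viable biofilm cells.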

[11] = tested on: Pseudomonas aeruginosa; assay: Antimicrobial activity against Pseudomonas aeruginosa PAO1 assessed as inhibition of planktonic cells growth at >0.15 uM incubated for 24 to 25 hrs; type: functional, organism-based
Procedure, shortened: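 PAO1 inoculum from overnight LB culture, washed in 0.25% (w/v) nutrient broth no. 2, normalized to OD600 1 and added to the same broth containing the test compound. Incubation was 24−25 h at 37 °C in a humid environment. Planktonic growth was read from the supernatant: it was regrown in LB at 37 °C for 7−8 h and OD600 was compared with no-supernatant, or CFU were plated on LB agar.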

[12] = tested on: Pseudomonas aeruginosa; assay: Antibiofilm activity against Pseudomonas aeruginosa PAO1 assessed as inhibition of biofilm formation incubated for 24 to 25 hrs at 20 uM in presence of sub-inhibitory concentration of tobramycin by WST8 dye based Diggle-protocol method relative to control; type: functional, organism-based
Procedure, shortened: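 Diggle WST-8 biofilm method. PAO1 in 0.25% nutrient broth is exposed to compound at 20 μM mixed with tobramycin at 0.1 μM (subinhibitory). Incubation is 24−25 h at 37 °C. Washed wells are stained 3 h with 0.5 mM WST-8 and 20 μM phenazine ethosulfate. A450 of the supernatant is read.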

[13] = tested on: Pseudomonas aeruginosa; assay: Toxicity in Pseudomonas aeruginosa PAO1 incubated for 24 to 25 hrs at 20 uM in presence of sub-inhibitory concentration of tobramycin by WST8 dye based Diggle-protocol method relative to control; type: organism-based; conditions: in vivo
[14] = tested on: Pseudomonas aeruginosa; assay: Antibiofilm activity against Pseudomonas aeruginosa PAO1 assessed as inhibition of biofilm formation incubated for 24 to 25 hrs at 20 uM by WST8 dye based Diggle-protocol method relative to control; type: functional; procedure, shortened: as §2
[15] = molecular target: Fucose-binding lectin PA-IIL (Pseudomonas aeruginosa (strain ATCC 15692 / DSM 22644 / CIP 104116 / JCM14847 / LMG 12228 / 1C / PRS 101 / PAO1)) (UniProt Q9HYN5); assay: Potency index, ratio of IC50 for Me-alpha-D-mannoside to IC50 for test compound for inhibition of Pseudomonas aeruginosa LecB by fluorescence polarization assay

SMILES | Activity [1] | inhibition at 20 µM [2] [%] | Activity [3] | pIC50 [7] | Activity [8] | MIC [9] [µg/mL] | other results
CC(C)(C)c1cc2c(OCCCn3cc(CN(O)C(=O)CCCCCn4cc(CO[C@H]5O[C@H](CO)[C@@H](O)[C@H](O)[C@H]5O)nn4)nn3)c(c1)Cc1cc(C(C)(C)C)cc(c1OCCCn1cc(CN(O)C(=O)CCCCCn3cc(CO[C@H]4O[C@H](CO)[C@@H](O)[C@H](O)[C@H]4O)nn3)nn1)Cc1cc(C(C)(C)C)cc(c1OCCCn1cc(CN(O)C(=O)CCCCCn3cc(CO[C@H]4O[C@H](CO)[C@@H](O)[C@H](O)[C@H]4O)nn3)nn1)Cc1cc(C(C)(C)C)cc(c1OCCCn1cc(CN(O)C(=O)CCCCCn3cc(CO[C@H]4O[C@H](CO)[C@@H](O)[C@H](O)[C@H]4O)nn3)nn1)C2 | Non-Toxic | 92 | – | – | – | – | –
C[C@@H]1O[C@@H](OCc2cn(CCCCCC(=O)N(O)Cc3cn(CCCOc4c5cc(C(C)(C)C)cc4Cc4cc(C(C)(C)C)cc(c4OCCCn4cc(CN(O)C(=O)CCCCCn6cc(CO[C@@H]7O[C@@H](C)[C@@H](O)[C@@H](O)[C@@H]7O)nn6)nn4)Cc4cc(C(C)(C)C)cc(c4OCCCn4cc(CN(O)C(=O)CCCCCn6cc(CO[C@@H]7O[C@@H](C)[C@@H](O)[C@@H](O)[C@@H]7O)nn6)nn4)Cc4cc(C(C)(C)C)cc(c4OCCCn4cc(CN(O)C(=O)CCCCCn6cc(CO[C@@H]7O[C@@H](C)[C@@H](O)[C@@H](O)[C@@H]7O)nn6)nn4)C5)nn3)nn2)[C@@H](O)[C@H](O)[C@@H]1O | Non-Toxic | 72 | inactive | 6.60 | Dose-dependent effect | > 512 | inhibition [4]: inactive; Ratio IC50 [5]: 3.37; Activity [6]: inactive; inhibition [10]: inactive
NC[C@H]1O[C@H](O[C@H]2[C@H](O)[C@@H](O[C@H]3O[C@H](CO)[C@@H](O)[C@H](N)[C@H]3O)[C@H](N)C[C@@H]2N)[C@H](N)C[C@@H]1O | – | – | – | – | – | – | Activity [11]: Active
C[C@@H]1O[C@@H](OCc2cn(CCCCCC(=O)NOCc3ccccc3)nn2)[C@@H](O)[C@H](O)[C@@H]1O | – | – | – | 6.30 | – | – | –
CC(C)(C)c1cc2c(OCCCn3cc(CN(O)C(=O)CCCCCn4cc(CO[C@H]5O[C@H](CO)[C@@H](O)[C@H](O)[C@@H]5O)nn4)nn3)c(c1)Cc1cc(C(C)(C)C)cc(c1OCCCn1cc(CN(O)C(=O)CCCCCn3cc(CO[C@H]4O[C@H](CO)[C@@H](O)[C@H](O)[C@@H]4O)nn3)nn1)Cc1cc(C(C)(C)C)cc(c1OCCCn1cc(CN(O)C(=O)CCCCCn3cc(CO[C@H]4O[C@H](CO)[C@@H](O)[C@H](O)[C@@H]4O)nn3)nn1)Cc1cc(C(C)(C)C)cc(c1OCCCn1cc(CN(O)C(=O)CCCCCn3cc(CO[C@H]4O[C@H](CO)[C@@H](O)[C@H](O)[C@@H]4O)nn3)nn1)C2 | Non-Toxic | 84 | inactive | 6.18 | Dose-dependent effect | > 512 | inhibition [12]: Active; inhibition at 50 µM [10]: 70%; Activity [13]: Non-Toxic; inhibition at 20 µM [14]: 83%; Ratio IC50 [15]: 236
O=C(CCCCCn1cc(CO[C@H]2O[C@H](CO)[C@@H](O)[C@H](O)[C@@H]2O)nn1)NOCc1ccccc1 | – | – | – | 3.83 | – | – | –
